In general, IC50 refers to the concentration needed to halve the response being measured.

The target in one data set is T1, TRPC7 (Homo sapiens, UniProt Q9HCX4).
T1 sequence (Q9HCX4 1-862): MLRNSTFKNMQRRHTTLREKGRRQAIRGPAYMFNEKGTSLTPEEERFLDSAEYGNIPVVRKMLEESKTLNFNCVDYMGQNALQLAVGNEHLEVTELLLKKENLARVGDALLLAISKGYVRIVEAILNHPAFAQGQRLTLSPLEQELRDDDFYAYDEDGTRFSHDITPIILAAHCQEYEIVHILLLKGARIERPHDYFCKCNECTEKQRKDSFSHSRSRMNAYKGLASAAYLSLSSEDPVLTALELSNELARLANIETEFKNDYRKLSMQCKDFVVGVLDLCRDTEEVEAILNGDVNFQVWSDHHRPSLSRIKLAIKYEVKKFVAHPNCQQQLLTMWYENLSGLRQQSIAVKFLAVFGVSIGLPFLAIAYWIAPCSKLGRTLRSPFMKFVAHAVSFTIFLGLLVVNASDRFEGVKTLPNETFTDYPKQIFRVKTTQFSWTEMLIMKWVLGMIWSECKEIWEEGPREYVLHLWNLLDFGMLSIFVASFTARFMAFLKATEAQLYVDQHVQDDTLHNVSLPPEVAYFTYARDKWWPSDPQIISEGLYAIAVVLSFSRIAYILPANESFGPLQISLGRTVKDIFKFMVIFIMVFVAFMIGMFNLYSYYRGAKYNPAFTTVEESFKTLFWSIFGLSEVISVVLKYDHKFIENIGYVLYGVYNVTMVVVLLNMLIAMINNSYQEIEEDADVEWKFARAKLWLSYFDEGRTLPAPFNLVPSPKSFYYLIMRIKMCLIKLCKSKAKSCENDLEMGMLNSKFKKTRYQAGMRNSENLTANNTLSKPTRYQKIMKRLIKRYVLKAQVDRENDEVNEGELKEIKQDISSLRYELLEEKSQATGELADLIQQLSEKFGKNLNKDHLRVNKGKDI
Nature of the data set: Carbachol-induced Sr2+ entry in TRPC7-overexpressing HEK293 cells. Conditions: read-out: IC50 of Cch-induced Sr2+ entry; Cch 100 nM, Sr2+ 3 mM. In kind it is cell-based. The procedure, abridged: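 HEK293 cells were electroporated with GFP-tagged TRPC4, TRPC5 or TRPC7, plated after 24 h and cultured 48 h under selection; only high-GFP cells were analysed. Coverslip cells were loaded with Fura2 (2 µM) and treated with carbachol (100 nM) plus test compound (0 to 100 µM). Entry was measured after adding Sr²⁺ (3 mM), read as the 340/380 ratio; n = 3 to 5.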

The next data set concerns Human PBMCs. In words: Basal Ca2+ and Ca2+ oscillations in human PBMC-derived osteoclasts. In kind it is cell-based. Particulars: ELP-004 100 nM; for effect on basal Ca2+ levels: 14 days. The procedure, abridged: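 Human PBMCs cultured in αMEM with 10% FBS and human mCSF (50 ng/ml). At 24 h, RANKL (1 or 100 ng/ml) was added; 2–3 days later, human TNFα (2 ng/ml) and test compound (100 nM) were added where indicated. On day 14, coverslip cells were Fura2-loaded (2 µM, 30 min, RT) in buffer with 1 mM Ca²⁺ (pH 7.2) and de-esterified 30 min. Basal 340/380 ratio was recorded 3–5 min in 30–50 cells and plotted against variance.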

The conditions of data set [1]: preclinical testing in mice; cited from earlier work.
The subject of another data set is endogenous SOCE. In words: Endogenous SOCE. In kind it is cell-based. Conditions: read-out: IC50 of endogenous SOCE. The procedure, abridged: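 Store-operated entry by Fura2 imaging. Cells were loaded with Fura2-AM (2 µM, 30 min, RT) and de-esterified 30 min. They were then exposed 10 min to thapsigargin (2 µM) plus varying test compound concentrations in nominally Ca²⁺-free Hepes buffer (pH 7.2). After a stable baseline, 1 mM Ca²⁺ was added and entry was followed as the 340/380 nm ratio.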

In another data set the target is T2, mouse TRPC4β (Mus musculus, UniProt Q9QUQ5).
T2 sequence (Q9QUQ5 1-890 isoform Q9QUQ5-2): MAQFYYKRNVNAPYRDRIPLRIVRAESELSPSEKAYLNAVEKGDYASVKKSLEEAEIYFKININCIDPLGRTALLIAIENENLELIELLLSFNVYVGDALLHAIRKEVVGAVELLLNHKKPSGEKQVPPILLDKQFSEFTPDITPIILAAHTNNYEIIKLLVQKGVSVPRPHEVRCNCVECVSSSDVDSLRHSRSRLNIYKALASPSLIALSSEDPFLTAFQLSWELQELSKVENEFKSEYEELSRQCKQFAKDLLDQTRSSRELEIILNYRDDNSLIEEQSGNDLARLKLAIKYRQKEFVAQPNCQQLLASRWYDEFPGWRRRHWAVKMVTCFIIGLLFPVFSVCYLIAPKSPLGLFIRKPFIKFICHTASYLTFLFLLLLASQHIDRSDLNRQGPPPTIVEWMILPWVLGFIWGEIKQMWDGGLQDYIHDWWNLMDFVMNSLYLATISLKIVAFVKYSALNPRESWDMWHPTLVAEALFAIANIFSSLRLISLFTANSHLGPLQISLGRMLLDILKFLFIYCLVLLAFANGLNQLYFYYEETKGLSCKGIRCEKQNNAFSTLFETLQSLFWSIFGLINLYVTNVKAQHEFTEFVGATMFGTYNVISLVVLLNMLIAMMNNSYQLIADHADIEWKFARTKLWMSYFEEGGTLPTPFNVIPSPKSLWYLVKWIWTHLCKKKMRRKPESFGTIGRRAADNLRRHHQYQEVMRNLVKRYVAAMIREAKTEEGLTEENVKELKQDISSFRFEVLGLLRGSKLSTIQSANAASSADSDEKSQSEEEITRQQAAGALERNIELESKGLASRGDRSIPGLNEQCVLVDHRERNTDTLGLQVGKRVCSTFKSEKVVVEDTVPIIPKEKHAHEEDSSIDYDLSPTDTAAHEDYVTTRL
Nature of the data set: Whole-cell patch clamp of Englerin A-induced TRPC4 currents in HEK293 cells. In kind it is cell-based. Conditions: for decrease of EA-induced TRPC4 current 45 s after the peak: EA 30 nM. The procedure, abridged: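 Whole-cell recordings were made from HEK293 cells transiently expressing mouse TRPC4β, using ramps from −100 to +100 mV (200 ms, every 5 s; holding 0 mV). Pipette: CsCl with BAPTA (free Ca²⁺ 400 nM), pH 7.2; bath pH 7.4. After ~30 s in nominally Ca²⁺-free bath, Englerin A (30 nM) was applied. About 10 s after peak, Englerin A plus test compound (10, 30, 100 or 1000 nM) was perfused for ~90–100 s. Currents were read at ±100 mV.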
On the technique in general: In patch-clamp work, channel activity is measured electrically.

For `CCC(=O)N(C)c1ccc(Cl)c(Cl)c1` [ELP-004], the values for the IC50 at TRPC7 and in the data set with endogenous SOCE were 0.0228 µM and 100 µM, respectively. The “effect on basal Ca2+ levels” value with Human PBMCs (RANKL (100 ng/ml)) and in the data set on Human PBMCs (TNFα (2 ng/ml)/RANKL (1 ng/ml)) was “significantly lowered” in each case. Further, the “effect on Ca2+ oscillations” value with Human PBMCs (RANKL alone) is recorded as “no effect”. Further, the “effect on Ca2+ oscillation generation” value with Human PBMCs (TNFα/RANKL) was “significantly lowered”. Moreover, in data set [1], the “genotoxic or off-target toxicities” value was “without inducing genotoxic or extensive off-target toxicities”. For the same compound, the “decrease of EA-induced TRPC4 current 45 s after the peak” value on mouse TRPC4β (10 nM ELP-004, +100 mV) is on record as 37%; on mouse TRPC4β (10 nM ELP-004, −100 mV) it was 58%. Besides, the “inhibition of EA-induced TRPC4 currents” value against mouse TRPC4β (1 μM ELP-004) was “lost its inhibitory action”. The “inhibition of EA-induced TRPC4 currents at higher concentrations” value on mouse TRPC4β (30 and 100 nM ELP-004 versus 10 nM) is on record as “did not show stronger inhibitory effects”.

The values are drawn from paper PMC11734723 (Science Advances, 2025).
